High-throughput results deposited in PubChem by Broad Institute.
A selection: hits, their analogues and other compounds. The true share with any hit is near 4.4%.
T cruzi repl = inhibitors of intracellular T. cruzi growth, primary screen, luminescence, NIH3T3 host cells. T. cruzi beta-gal in NIH3T3, 90 h. inhibition, % (concentration not given with the values). actives 1.4% (n = 300,000). AID 1885, 2009;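 active = mean inhibition across valid replicates above about 55%, limit read from the data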;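 also: signal also drops with host cell toxicity which is not excluded here; 0% = plate median of DMSO wells and 100% = zero luminescence signal; higher percent means less beta-gal luminescence so fewer parasites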
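Read-out: Parasite load inhibition, % | Test system: Mouse NIH/3T3 fibroblasts infected with β-gal-expressing T. cruzi Tulahuen C4 | Amount: 5,000 cells/well | Medium: DMEM, 2% fetal bovine serum | Signal: GalScreen β-gal luminescence, detergent lysis, 60 min | Timing: 3 h attach, ≥90 h co-culture | Also added: Tulahuen C4 trypomastigotes, 5000/well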
HSF1 activator = HSF-1 activators, primary screen, NIH3T3-HGL cells, MG132 stress, luminescence, single point; NIH3T3-HGL HSF-1 luciferase reporter, 8 h; 100% = twice DMSO control signal; activation, % at 9 µM; actives 1.7% (n = 300,000); AID 504408, 2011;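 active = mean replicate activation of at least 50% with a set share of replicates each reaching 50%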;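 also: 0% = median of the neutral control wells and 100% = twice that signal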
HSF1 inhib = HSF1 inhibitors in luciferase reporter cells, primary screen, cell-based, NIH3T3, luminescence | AID 2098, 2009 | actives 0.77% (n = 300,000) | NIH3T3-HGL HSE-luciferase, MG132-induced, luminescence 8 h; hits give low values | activity change, negative = inhibition, % at 7.5 µM (by protocol);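 active = more than half of replicate wells show activity change below -50%, luminescence cut by over half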;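 also: luciferase reports HSF-1 transcriptional activity via heat shock element; 0% = median of DMSO wells and -100% = zero luminescence signal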
HIF act = HIF pathway transcriptional activators, primary screen, cell-based, U2OS HRE-luciferase, luminescence. U2OS HRE-luciferase reporter; normalized: DMSO 0%, desferrioxamine 100%. activation, % at 7.5 µM (by protocol). actives 0.32% (n = 300,000);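 active = mean activation of at least 10% of the iron chelator positive control signal, with at least half of replicates also reaching 10%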
Calb FLC = C. albicans growth inhibition with fluconazole, primary screen, CaCi-2 strain, Alamar Blue fluorescence; C. albicans CaCi-2 + fluconazole, 48 h; growth inhibition, % (concentration not given with the values); actives 0.57% (n = 300,000); AID 1979, 2009;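 active = growth inhibition above about 58% in most replicates, limit read from the data, passing the limit was not always enough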;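 also: all wells also contain fluconazole at 8 µg/ml as a sub-toxic cotreatment; 0% = median of DMSO wells and 100% = median of geldanamycin control wells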
An asterisk follows results filed as active.

CC(C(=O)Nc1ccccc1-c1ccccc1)N(C)Cc1nc2ccccc2c(=O)[nH]1 (stereo not given) was read as T cruzi repl 0, HSF1 activator 18, HSF1 inhib 10, HIF act 57* and Calb FLC 15.
NC(=O)c1c(NC(=O)Cc2ccccc2)sc2c1CCN(Cc1ccccc1)C2 was read as T cruzi repl -4, HSF1 activator 62*, HSF1 inhib 35, HIF act 1 and Calb FLC 5.
CC(C)[C@@H]1CC[C@@H](C)C[C@H]1OC(=O)C[n+]1cc(-c2ccc(Cl)cc2)n2c1CCCCC2 was read as T cruzi repl 51, HSF1 activator -1, HSF1 inhib 0, HIF act 1 and Calb FLC 95*.
For CC(=O)N(/N=C/c1ccc([N+](=O)[O-])o1)c1nc2ccccc2c(=O)n1-c1ccccc1 the results were T cruzi repl 36, HSF1 activator 5, HSF1 inhib -10, HIF act -1 and Calb FLC 14.
Screening CN(C)CCNC(=O)c1cc2sc3ccccc3c2s1 returned T cruzi repl 59*, HSF1 activator 18, HSF1 inhib -2, HIF act 1 and Calb FLC 23.
Cc1ccc(NC(=O)COc2ccccc2C(=O)Nc2ccccc2)cc1Cl was read as T cruzi repl 25, HSF1 activator 12, HSF1 inhib 25, HIF act -5 and Calb FLC -12.
`Cc1ccc(/C=C2\OC(=O)c3ccccc32)cc1` gave T cruzi repl -20, HSF1 activator 59*, HSF1 inhib 48, HIF act 4 and Calb FLC -11.
`COc1ccc(CCN(C)Cc2c(O)ccc3cc(Br)ccc23)cc1OC` gave T cruzi repl 14, HSF1 activator 204*, HSF1 inhib 164, HIF act 1 and Calb FLC 4.
For CC(CC(=O)Nc1ccc(S(=O)(=O)N2CCOCC2)cc1)c1ccccc1 (stereo not given) the results were T cruzi repl -11, HSF1 activator 5, HSF1 inhib -4, HIF act 0 and Calb FLC 1.
Screening COc1ccccc1C(=O)NCCC(=O)N1CCN(C(C)=O)CC1 returned T cruzi repl -11, HSF1 activator 2, HSF1 inhib -1, HIF act 1 and Calb FLC -7.
`CCN(CC)CCNc1c2c(c(C#N)c3nc4ccccc4n13)CCCC2` gave T cruzi repl 63*, HSF1 activator 9, HSF1 inhib -6, HIF act 0 and Calb FLC 24.
For CN(C)c1nc(C=C(C#N)C#N)c(Cl)n1-c1ccc(F)cc1 the results were T cruzi repl 16, HSF1 activator 95*, HSF1 inhib 76, HIF act -7 and Calb FLC -8.
O=C(CCNS(=O)(=O)c1ccccc1)N1CCN(c2ccccc2)CC1 was read as T cruzi repl -9, HSF1 activator 9, HSF1 inhib 3, HIF act 0 and Calb FLC -4.
For Cn1ccsc1=NC(=O)c1ccc([N+](=O)[O-])o1 the results were T cruzi repl 60*, HSF1 activator 5, HSF1 inhib -1, HIF act 1 and Calb FLC 45.
Screening Cn1nc([N+](=O)[O-])nc1Sc1nnc(-c2ccccc2)o1 returned T cruzi repl 69*, HSF1 activator -13, HSF1 inhib -1, HIF act 1 and Calb FLC 2.
CCCCNC(=O)c1ccc(NC(=O)C2CCCO2)cc1 (stereo not given) was read as T cruzi repl -2, HSF1 activator 7, HSF1 inhib -5, HIF act 0 and Calb FLC 12.
Cc1cccc(Nc2c([N+](=O)[O-])cc(C(=O)N3CC(=O)Nc4ccccc43)cc2[N+](=O)[O-])c1 was read as T cruzi repl 84*, HSF1 activator 26, HSF1 inhib 17, HIF act -1 and Calb FLC 26.
CC(C)n1c(SCC(=O)NC2CCCCC2)nnc1-c1ccco1 was read as T cruzi repl -6, HSF1 activator 67*, HSF1 inhib 11, HIF act -14 and Calb FLC 1.
Cc1cc(C(=O)N(C)Cc2ccc(Br)cc2)no1 was read as T cruzi repl -7, HSF1 activator 14, HSF1 inhib 2, HIF act -1 and Calb FLC 2.
Cc1c(Cl)cccc1NC(=O)Cn1cnc(S(=O)(=O)N2CCCC2)c1 was read as T cruzi repl -8, HSF1 activator -6, HSF1 inhib -4, HIF act 0 and Calb FLC 5.
Screening COc1ccc(CN2CCNC(=O)C2CC(=O)NC2CCCCCCC2)cc1C (stereo not given) returned T cruzi repl 13, HSF1 activator -1, HSF1 inhib 1, HIF act -1 and Calb FLC -4.
`COc1ccccc1/C=C(/NC(=O)c1ccc(Cl)cc1Cl)C(=O)O` gave T cruzi repl -6, HSF1 activator -11, HSF1 inhib -5, HIF act 0 and Calb FLC inconclusive.
Screening O=C(Nc1nc(-c2ccccn2)cs1)C1CC1 returned T cruzi repl -16, HSF1 activator 13, HSF1 inhib 6, HIF act 2 and Calb FLC 5.
Cc1ccc(C(=O)CC(=O)COc2ccc(Cl)cc2)cc1 was read as T cruzi repl 4, HSF1 activator 2, HSF1 inhib 1, HIF act 1 and Calb FLC 114*.
Screening N#Cc1ccc(N2Cc3ccccc3C2=NC(=O)c2cccnc2Cl)cc1 returned T cruzi repl 3, HSF1 activator 15, HSF1 inhib -1, HIF act 2 and Calb FLC 2.
O=C(NCCc1ccc(Cl)cc1)c1cc2ccccn2n1 was read as T cruzi repl -2, HSF1 activator 33, HSF1 inhib 21, HIF act 0 and Calb FLC -30.
`CCCCCCCCCn1c2c(c(=N)c3c1CCC3)CCC2` gave T cruzi repl 48, HSF1 activator 12, HSF1 inhib 6, HIF act -2 and Calb FLC 36.
COc1ccccc1C(=O)Nc1ccc2ccccc2c1 was read as T cruzi repl 5, HSF1 activator 66*, HSF1 inhib 40, HIF act 5 and Calb FLC 2.
For O=C(Nc1nc2ccc(Cl)cc2s1)C1CC1 the results were T cruzi repl 66*, HSF1 activator 40, HSF1 inhib 28, HIF act 3 and Calb FLC -6.
Screening NNC(=O)c1nc[nH]c1C(=O)Nc1ccccc1 returned T cruzi repl -7, HSF1 activator 37, HSF1 inhib 11, HIF act 0 and Calb FLC 4.
